# Activity calls are given as the source filed them.
# Experiments:
# [1] = target: T1, Vitamin D3 receptor (Gallus gallus) (UniProt O42392); test: Percentage binding to chick intestinal vitamin D3 receptor, relative competitive index (RCI)
# T1 sequence (whole entry): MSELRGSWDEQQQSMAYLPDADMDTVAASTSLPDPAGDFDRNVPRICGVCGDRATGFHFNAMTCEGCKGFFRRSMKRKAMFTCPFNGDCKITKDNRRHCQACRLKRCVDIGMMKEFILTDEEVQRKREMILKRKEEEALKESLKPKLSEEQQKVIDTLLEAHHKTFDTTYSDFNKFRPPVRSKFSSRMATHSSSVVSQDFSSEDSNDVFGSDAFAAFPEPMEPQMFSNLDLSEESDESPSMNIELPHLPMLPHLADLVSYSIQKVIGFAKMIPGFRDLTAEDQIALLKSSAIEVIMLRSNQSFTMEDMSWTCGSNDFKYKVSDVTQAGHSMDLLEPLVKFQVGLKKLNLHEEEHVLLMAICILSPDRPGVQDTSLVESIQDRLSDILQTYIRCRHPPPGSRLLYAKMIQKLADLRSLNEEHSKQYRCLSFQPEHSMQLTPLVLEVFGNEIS
# Procedure, shortened: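 Competition binding to chick intestinal VDR: rising concentrations of competitor or unlabeled 125D incubated 4 h at 4 °C with a defined amount of [³H]125D. Bound ligand separated from free by hydroxyapatite. RCI computed with 125D defined as 100%.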
# [2] = Effective dose for transcriptional activation in ROS 17/2.8 osteosarcoma cells; assay type: functional; details: Rattus norvegicus; read-out: ED50 (the source's name)
# [3] = Effective dose for Protease sensitivity; assay type: functional
# Procedure, shortened: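 In vitro translated VDR labeled with [³⁵S]methionine, incubated 20 min at room temperature with ligand (10^-7–10^-11 M), then trypsin digestion 20 min; products resolved on 14% SDS-PAGE and autoradiographed. ED50 is the ligand concentration giving 50% of the maximal level of the major trypsin-resistant fragment. Trypsin level is given as both 15 and 20 µg/mL in the text.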
# LNCaP [4] = test: Inhibition of colony formation assays on LNCaP cells; assay type: functional; details: Homo sapiens, read-out: ED50 (the source's name)
# Procedure, shortened: (§1)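 Soft agar clonal assay in six-well dishes with two layers: compound mixed into the 0.5% agar under layer, cells (1 × 10³/plate) in the 0.3% agar upper layer. Incubated 12 days at 37 °C in humidified 5% CO2. Colonies expressed as percent of untreated control plates. Triplicate plates per point, each experiment done at least three times; ED50 taken from dose-response curves.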
# [5] = target: T2, Vitamin D-binding protein (Homo sapiens) (UniProt P02774); test: Percentage binding to Human Vitamin D binding protein, relative competitive index (RCI)
# T2 sequence (whole entry): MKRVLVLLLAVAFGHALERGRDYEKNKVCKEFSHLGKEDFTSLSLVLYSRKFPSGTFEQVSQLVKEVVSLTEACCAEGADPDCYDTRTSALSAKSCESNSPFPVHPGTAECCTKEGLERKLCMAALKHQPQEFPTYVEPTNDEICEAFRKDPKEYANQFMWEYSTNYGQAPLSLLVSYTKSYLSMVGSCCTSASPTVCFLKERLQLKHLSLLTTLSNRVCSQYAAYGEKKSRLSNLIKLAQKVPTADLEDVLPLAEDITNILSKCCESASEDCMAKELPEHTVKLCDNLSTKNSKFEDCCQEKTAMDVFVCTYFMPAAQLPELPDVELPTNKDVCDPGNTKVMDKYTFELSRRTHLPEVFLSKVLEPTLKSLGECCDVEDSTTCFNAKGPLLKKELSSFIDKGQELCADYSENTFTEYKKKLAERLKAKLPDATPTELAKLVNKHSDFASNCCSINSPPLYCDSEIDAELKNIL
# Procedure, shortened: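 Steroid competition assay with human DBP: increasing unlabeled ligand or 125D standard incubated 4 h at 4 °C with a fixed concentration of [³H]125D. Bound and free ligand separated by charcoal-dextran. RCI calculated relative to 125D, which is set at 100%.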
# MCF7 = test: Inhibition of colony formation assays on MCF-7 cells; assay type: functional; details: Homo sapiens, read-out: ED50 (the source's name); procedure, shortened: as §1
# HL-60 = test: Inhibition of colony formation assays on HL-60 cells; assay type: functional; details: Homo sapiens, read-out: ED50 (the source's name)
# LNCaP [6] = test: Inhibition of colony formation assays on LNCaP cells; (NR: not reached at <= 10e -6M); assay type: functional, cell-based; details: Homo sapiens; procedure, shortened: as §1
RCI [1],EC50 [2],EC50 (LNCaP [4]),RCI [5],EC50 (MCF7),EC50 (HL-60),SMILES,ED50 [3],ED50 (LNCaP [6])
38%,1 nM,82 nM,2.5%,1.2 nM,0.34 nM,C=C1/C(=C\C=C2/CCC[C@]3(C)[C@@H](C(CCCC(C)(C)O)CCCC(C)(C)O)CC[C@@H]23)C[C@@H](O)C[C@@H]1O,180 nM,–
147%,–,–,2.6%,–,–,C=C1/C(=C\C=C2/CCC[C@]3(C)[C@@H]([C@@H](C)CCCC(C)(C)O)CC[C@@H]23)C[C@@H](O)C[C@@H]1O,0.13 nM,–
–,–,–,100%,–,–,C=C1/C(=C\C=C2/CCC[C@]3(C)[C@@H]([C@H](C)CCCC(C)(C)O)CC[C@@H]23)C[C@@H](O)C[C@@H]1O,5.9 nM,inactive

# Source: ChEMBL document CHEMBL1133773, “Characterization of a novel analogue of 1alpha,25(OH)(2)-vitamin D(3) with two side chains: interaction with its nuclear receptor and cellular actions” (2000)
